From article PMC11303814 (Nature Communications, 2024)
Substitutions are numbered along the chain they refer to.

Experiments:
Type in all cases: cell-based
rP2X7-R125A/Q143A/I214A = target: T1, rP2X7-R125A/Q143A/I214A (Rattus norvegicus, UniProt Q64663, I214A/Q143A/R125A); assay: TEVC deactivation time; settings: after 100 μM ATP or 100 μM BzATP
T1 sequence (Q64663 1-595 R125A/Q143A/I214A): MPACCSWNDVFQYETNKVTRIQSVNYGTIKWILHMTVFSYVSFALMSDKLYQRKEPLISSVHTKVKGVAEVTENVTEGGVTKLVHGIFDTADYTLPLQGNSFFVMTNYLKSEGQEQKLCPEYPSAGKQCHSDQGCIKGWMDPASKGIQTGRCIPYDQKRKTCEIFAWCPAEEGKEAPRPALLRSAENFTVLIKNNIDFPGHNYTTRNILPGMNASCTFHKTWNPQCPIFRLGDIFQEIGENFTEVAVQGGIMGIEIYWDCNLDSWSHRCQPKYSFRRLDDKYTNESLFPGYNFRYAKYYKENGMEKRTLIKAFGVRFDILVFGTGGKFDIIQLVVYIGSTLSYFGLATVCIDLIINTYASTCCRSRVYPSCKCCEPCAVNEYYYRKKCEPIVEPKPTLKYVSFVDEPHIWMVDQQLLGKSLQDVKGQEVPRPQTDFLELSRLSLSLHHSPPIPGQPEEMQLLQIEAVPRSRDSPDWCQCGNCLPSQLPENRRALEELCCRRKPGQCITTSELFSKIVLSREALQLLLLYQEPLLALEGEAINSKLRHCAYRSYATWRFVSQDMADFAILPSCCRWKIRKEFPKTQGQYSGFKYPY
Outline: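 Triple-mutant rP2X7 was expressed ~20 h in Xenopus oocytes (50 nL of 10 ng/µL mRNA) and recorded by TEVC in pH 7.4 HEPES buffer containing flufenamic acid. Deactivation followed 100 µM ATP or 100 µM BzATP. τ is the time to 63% return to baseline after washout, from a one- or two-phase decay fit. Triplicate over first to third applications per oocyte; mean ± SD.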

rP2X7-R125A/I214A [1] = target: T2, rP2X7-R125A/I214A (Rattus norvegicus, UniProt Q64663, I214A/R125A); assay: TEVC dose response; settings: read-out: EC50 (apparent affinity), mean ± SD, triplicate
T2 sequence (Q64663 1-595 R125A/I214A): T1 sequence (Q64663 1-595 R125A/Q143A/I214A) with A143Q
Outline: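 TEVC was run on Xenopus oocytes ~20 h after injection of wild-type or mutant rP2X7 mRNA, in pH 7.4 HEPES buffer with 0.1 mM flufenamic acid. Receptors were facilitated at 100 µM before recording. Dilution series: ATP 1.5 mM–2 µM (7 points), BzATP 300–0.14 µM (8 points). Responses were normalized to the largest concentration, fitted by nonlinear regression for EC50, and averaged across triplicates (mean ± SD).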

rP2X7-R125A/I214A [2] = target: T2, rP2X7-R125A/I214A; assay: TEVC deactivation time; settings: after 100 μM ATP or 10 μM BzATP
Outline: (§1)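 Xenopus oocytes injected with 50 nL of 10 ng/µL mutant rP2X7 mRNA, expressed ~20 h, clamped in pH 7.4 HEPES buffer with 0.1 mM flufenamic acid and EDTA. Currents were evoked by 100 µM ATP or 10 µM BzATP. τ is the time for current to return to 63% of baseline after agonist removal, from a one- or two-phase decay fit. Done in triplicate over first to third applications per oocyte; mean ± SD.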

rP2X7 K127A = target: T3, rP2X7 K127A (Rattus norvegicus, UniProt Q64663, K127A); assay: TEVC deactivation time; settings: after 100 μM ATP or 10 μM BzATP
T3 sequence (Q64663 1-595 K127A): T1 sequence (Q64663 1-595 R125A/Q143A/I214A) with A125R, K127A, A143Q, A214I
Outline: as §1

| Compound | deactivation lifetime τ (rP2X7-R125A/Q143A/I214A) | EC50 (rP2X7-R125A/I214A [1]) | deactivation lifetime τ (rP2X7-R125A/I214A [2]) | deactivation lifetime τ (rP2X7 K127A) |
| --- | --- | --- | --- | --- |
| Nc1ncnc2c1ncn2[C@@H]1O[C@H](COP(=O)(O)OP(=O)(O)OP(=O)(O)O)[C@@H](O)[C@H]1O [ATP] | 2.4 ± 0.8 s | 77 ± 10 µM | 3.7 ± 0.8 s | 2.3 ± 0.7 s |
| BzATP | 3.7 ± 0.7 s | 14 ± 2 µM | 23 ± 13 s | 21 ± 6.2 s |
